Published values gathered from unrelated publications.
Target: Mitogen-activated protein kinase 11 (MAPK11, Homo sapiens, UniProt Q15759)

Structure (SMILES) | effect on | action | technique | tested at | measurement | value
CCN1CCC2(CC1)NC(=O)c1c(c3ccc(Cl)c(Cl)c3n1C)C2C#N (racemic) | thermal stability |  | DSF | 10 µM | ΔTm | -0.3 °C
O=C(Nc1cnn(-c2csc(C(=O)NC3COC3)c2)c1)Nc1c(F)cccc1Cl | enzyme activity | inhibitor |  | 5 µM | remaining activity | 91.7%
N#CC1c2c([nH]c3c(Cl)c(Cl)ccc23)C(=O)NC12CCCCC2 (racemic) | thermal stability |  | DSF | 10 µM | ΔTm | -0.1 °C
C[S+]([O-])c1ccc(-c2nc(-c3ccncc3)c(-c3ccc(F)cc3)[nH]2)cc1 (centres unmarked) | cell-free assay |  |  | 0.5 µM | remaining signal | 68.9%
CNCc1ccccc1-c1csc([C@H](C)Nc2nc(C)nc3cc(OC)c(OC)cc23)c1 | cell-free assay |  | competition with immobilised ligand | 1 µM | remaining binding | 100%
COc1cc2ncnc(Nc3ccc(Oc4ccccc4)cc3C)c2cc1OC | enzyme activity | inhibitor |  | 1 µM | inhibition | 5%
CC/C(=N\NC(=O)NCc1cccc(O)c1)c1ccc(O)c(C)c1O | enzyme activity | inhibitor |  | 0.1 µM | inhibition | 0.5%
Oc1cccc(-c2nc(N3CCOCC3)c3oc4ncccc4c3n2)c1 | cell-free assay |  |  | 0.5 µM | remaining signal | 103%
CCCCNc1ncc2c(-c3ccc(F)cc3)nn(C[C@H]3CC[C@H](N)CC3)c2n1 | target engagement in cells | inhibitor | chemoproteomics | 20 mM | inhibition | 36.9%
CC(C)(C)c1nc2c(s1)c1nc(N)ncc1c1ccc(NS(=O)(=O)c3c(F)cccc3F)c(F)c12 | enzyme activity | inhibitor | radiometric | 1 µM | remaining activity | 101%
CCN(CC)c1ccc(C2=NNC(=O)CC2C)cc1[N+](=O)[O-] (centres unmarked) | enzyme activity | inhibitor |  | 10 µM | remaining activity | 97%
Nc1cnc(N2CCc3cc(S(=O)(=O)Nc4c(F)cc(Cl)cc4F)cc(N4CCCC4=O)c32)nc1 | cell-free assay |  | competition with immobilised ligand | 1 µM | remaining binding | 100%
Cc1ccc(Nc2nccc(N(C)c3ccc4c(C)n(C)nc4c3)n2)cc1S(N)(=O)=O | enzyme activity | inhibitor |  | 10 µM | inhibition | 64%
CNCc1ccc(-c2cc(-c3nc(-c4ccc(S(=O)(=O)C(C)C)cc4)cnc3N)on2)cc1 | enzyme activity | inhibitor |  | 0.4 µM | inhibition | 2%
Cn1c2c(Cl)c(Cl)ccc2c2cn[nH]c(=O)c21 | thermal stability |  | DSF | 10 µM | ΔTm | 0.1 °C
COc1cc(/C=C/C(=O)CC(=O)/C=C/c2ccc(O)c(OC)c2)ccc1O | enzyme activity | inhibitor |  | 1 µM | activity vs control | 101%
CCCS(=O)(=O)Nc1ccc(F)c(C(=O)c2c[nH]c3ncc(-c4ccc(Cl)cc4)cc23)c1F | enzyme activity | inhibitor |  | 1 µM | inhibition | < 10%
CS(=O)(=O)Nc1cccc(-c2csc(NC(=O)CSc3nc4nccnc4c(=O)n3CCc3ccccc3)n2)c1 | enzyme activity | inhibitor |  | 10 µM | inhibition | 7%
Cn1c2c(c3ccccc31)C(C#N)C(C)(C)NC2=O (centres unmarked) | thermal stability |  | DSF | 10 µM | ΔTm | -0.7 °C

Structure (SMILES) | effect on | action | technique | tested at | measurement | value
CC(C)(O)c1cncc(-c2nc3ccc(F)cc3n2C2CC2)c1 | cell-free assay |  | competition with immobilised ligand | 1 µM | remaining binding | 100%
Nc1nc(NC2CCCCC2)sc1C(=O)c1ccccc1 | enzyme activity | inhibitor |  | 10 µM | remaining activity | 22%
CCN(CC)CCNC(=O)c1c(C)[nH]c(/C=C2\C(=O)Nc3ccc(F)cc32)c1C | enzyme activity | inhibitor |  | 0.3 µM | inhibition | -5%
COc1cc2c(Nc3ccc(Br)cc3F)ncnc2cc1OCC1CCN(C)CC1 | cell-free assay |  |  | 0.5 µM | remaining signal | 97.1%
O=C(Nc1ccc(Oc2ccc(F)cc2)cc1)N1CCc2ncccc2[C@H]1c1ccc(F)cc1 | cell-free assay |  | competition with immobilised ligand | 1 µM | remaining binding | 100%
COc1cc(Nc2cnc(C#N)c(O[C@H](C)CN(C)C)n2)ncc1-c1cnn(C)c1 | enzyme activity | inhibitor | radiometric | 10 µM | remaining activity | 92%
Cc1cnc(NC2CCOCC2)nc1-n1cnc(C(=O)NC(CN)c2cc(F)cc(Cl)c2)c1 (centres unmarked) | enzyme activity | inhibitor | radiometric | 1 µM | remaining activity | 78%
O=C(NS(=O)(=O)c1ccc(NCC2CCOCC2)c([N+](=O)[O-])c1)c1ccc(N2CCN(Cc3ccc(C(F)(F)F)cc3-c3ccc(Cl)cc3)CC2)cc1Oc1cnc2[nH]ccc2c1 | cell-free assay |  | competition with immobilised ligand | 1 µM | remaining binding | 78%
Cn1c2c(c3ccc(Cl)c(Cl)c31)C(C#N)C1(CCCCC1)NC2=O (racemic) | thermal stability |  | DSF | 10 µM | ΔTm | 0.1 °C
Nc1ncnc2occ(-c3ccc(NC(=O)Nc4cc(C(F)(F)F)ccc4F)cc3)c12 | cell-free assay | inhibitor |  | 20 µM | remaining signal | 0%
CN1CC(Oc2cnc(C#N)cc2-c2ccn3nc(NC(=O)C4CC4)cc3c2)C1 | enzyme activity | inhibitor |  | 1 µM | inhibition | 10%
CCCOc1ccc(OC)c(F)c1C(=O)c1ccc(C(=O)N[C@@H]2CNC[C@H]2NC(=O)c2ccc3[nH]ncc3c2)cc1 | enzyme activity | inhibitor |  | 10 µM | remaining activity | 96%
Cc1ccc(C(=O)Nc2ccc(CN3CCN(C)CC3)c(C(F)(F)F)c2)cc1C#Cc1cnc2cccnn12 | enzyme activity | inhibitor |  | 23.5 nM | remaining activity | 63%
NS(=O)(=O)c1cc(NC(=O)Cc2ccccc2)ccc1Oc1cccc(Cl)c1 | cell-free assay |  | competition with immobilised ligand | 1 µM | remaining binding | 100%
Oc1cccc(-c2nc(N3CCOCC3)c3oc4ncccc4c3n2)c1 | enzyme activity | inhibitor |  | 10 µM | remaining activity | 100%
Cc1cc(-n2nc(Cc3cc(F)cc(C(F)(F)F)c3)nc2C)ccc1C(N)=O | cell-free assay |  | competition with immobilised ligand | 1 µM | remaining binding | 90%
Cn1c2c(c3ccc(Cl)c(Cl)c31)C(C#N)C(C)(C)NC2=O (centres unmarked) | thermal stability |  | DSF | 10 µM | ΔTm | 0.8 °C
O=C1NC(c2ccccn2)Sc2ccccc21 (centres unmarked) | cell-free assay |  | competition with immobilised ligand | 1 µM | remaining binding | 100%
CC(C)(C)C(=O)c1sc(NC2CCCCC2)nc1N | enzyme activity | inhibitor |  | 10 µM | remaining activity | 82%
